# Measurements as given in ChEMBL document CHEMBL3853298, “Total synthesis and in vitro bioevaluation of clavaminols A, C, H & deacetyl clavaminol H as potential chemotherapeutic and antibiofilm agents” (Eur J Med Chem, 2016).
# Tests used:
# Pichia sporocuriosa [1] = assay: Antifungal activity against Issatchenkia hanoiensis MTCC 4755 after 24 hrs by well diffusion method; type: functional; conditions: MTCC 4755, 24 h
# In short: (§1)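 Candida/Issatchenkia lawns (0.1 mL suspension) on Mueller-Hinton agar; 6.0 mm bored wells receive compound across a 250 to 0.48 per-well dose range, methanol as negative control. Plates kept 24 h at 30 °C. MIC is the lowest concentration producing a visible inhibition zone. Duplicate runs, mean values.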
# Candida albicans [2] = assay: Fungicidal activity against Candida albicans MTCC 183 after 24 hrs; type: functional; conditions: MTCC 183, 24 h
# In short: (§2)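 Candida grown overnight in Mueller Hinton broth. Compound serially diluted in the same broth from 150 to 0 and inoculated to a final 1.5 × 10^8 CFU/mL (0.5 McFarland), then 24 h at 37 °C. Tube contents plated onto Mueller Hinton agar for 24 h at 37 °C. MFC is the lowest concentration killing the yeast. Duplicates.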
# Raoultella planticola [3] = assay: Antibacterial activity against Klebsiella planticola MTCC 530 after 24 hrs by well diffusion method; type: functional; conditions: MTCC 530, 24 h
# In short: (§3)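 Bacteria spread (0.1 mL suspension) on Mueller-Hinton agar; 6.0 mm wells loaded with compound over a 250 to 0.48 per-well dose range, methanol as negative control. Incubated 24 h at 37 °C. MIC taken as the lowest concentration still giving an inhibition zone. Duplicates, mean reported.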
# [4] = Antifungal activity against Candida glabrata MTCC 3019 after 24 hrs by well diffusion method; type: functional; conditions: Nakaseomyces glabratus; in short: as §1
# Staphylococcus aureus [5] = assay: Bactericidal activity against Staphylococcus aureus MTCC 96 after 24 hrs; type: functional; conditions: MTCC 96, 24 h
# In short: (§4)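 Broth macrodilution in Mueller Hinton broth, compound serially diluted from 150 down to 0. Overnight bacterial culture added to a final 1.5 × 10^8 CFU/mL (0.5 McFarland), 24 h at 37 °C. Suspension then subcultured onto Mueller Hinton agar for 24 h at 37 °C. MBC is the lowest concentration killing the strain. Duplicates.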
# Candida albicans [6] = assay: Antifungal activity against Candida albicans MTCC 4748 after 24 hrs by well diffusion method; type: functional; conditions: MTCC 4748, 24 h; in short: as §1
# Candida albicans [7] = assay: Antifungal activity against Candida albicans MTCC 3958 after 24 hrs by well diffusion method; type: functional; conditions: MTCC 3958, 24 h; in short: as §1
# Raoultella planticola [8] = assay: Bactericidal activity against Klebsiella planticola MTCC 530 after 24 hrs; type: functional; conditions: MTCC 530, 24 h; in short: as §4
# Bacillus subtilis = assay: Antibiofilm activity against Bacillus subtilis MTCC 121 incubated for 24 hrs under static condition by crystal violet staining-based assay; type: functional
# In short: (§5)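 Strains grown overnight in tryptone soy broth with 0.5% glucose. Compound (250 to 0) mixed with inoculum at 5 × 10^5 CFU/mL in polystyrene microtiter plates. Non-adherent cells washed off with PBS; wells stained with 0.1% crystal violet, dye solubilised in 95% ethanol, absorbance read at 540 nm. IC50 for 50% biofilm inhibition taken from dose-response curves. Triplicates, mean ± S.D.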
# Candida albicans [9] = assay: Fungicidal activity against Candida albicans MTCC 1637 after 24 hrs; type: functional; conditions: MTCC 1637, 24 h; in short: as §2
# Candida albicans [10] = assay: Antifungal activity against Candida albicans MTCC 183 after 24 hrs by well diffusion method; type: functional; conditions: MTCC 183, 24 h; in short: as §1
# Staphylococcus aureus [11] = assay: Antibacterial activity against Staphylococcus aureus MLS16 MTCC 2940 after 24 hrs by well diffusion method; type: functional; conditions: MLS16 MTCC 2940, 24 h; in short: as §3
# Candida albicans [12] = assay: Fungicidal activity against Candida albicans MTCC 4748 after 24 hrs; type: functional; conditions: MTCC 4748, 24 h; in short: as §2
# Escherichia coli = assay: Bactericidal activity against Escherichia coli MTCC 739 after 24 hrs; type: functional; conditions: MTCC 739, 24 h; in short: as §4
# Pichia sporocuriosa [13] = assay: Fungicidal activity against Issatchenkia hanoiensis MTCC 4755 after 24 hrs; type: functional; conditions: MTCC 4755, 24 h
# In short: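 Broth dilution in Mueller Hinton broth with serial compound concentrations from […]. Overnight Candida cultures added to a final 1.5 × 10^8 CFU/mL (0.5 McFarland). Incubated 24 h at 37 °C, then 10 µL of each tube plated on Mueller Hinton agar for 24 h at 37 °C. MFC taken as the lowest concentration that kills the strain. Run in duplicate.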
# Staphylococcus aureus [14] = assay: Antibiofilm activity against Staphylococcus aureus MTCC 96 incubated for 24 hrs under static condition by crystal violet staining-based assay; type: functional; in short: as §5
# [15] = Antifungal activity against Candida krusei MTCC 3020 after 24 hrs by well diffusion method; type: functional; conditions: Pichia kudriavzevii; in short: as §1
# Candida albicans [16] = assay: Fungicidal activity against Candida albicans MTCC 854 after 24 hrs; type: functional; conditions: MTCC 854, 24 h; in short: as §2
# Candida albicans [17] = assay: Antifungal activity against Candida albicans MTCC 1637 after 24 hrs by well diffusion method; type: functional; conditions: MTCC 1637, 24 h; in short: as §1
# [18] = Cytotoxicity against human DU145 cells assessed as cell growth inhibition by MTT assay; type: functional, cell-based; conditions: DU-145
# [Candida] aaseri [19] = Fungicidal activity against Candida aaseri MTCC 1962 after 24 hrs; type: functional; conditions: Yamadazyma aaseri, MTCC 1962, 24 h; in short: as §2
# Micrococcus luteus = assay: Bactericidal activity against Micrococcus luteus MTCC 2470 after 24 hrs; type: functional; conditions: MTCC 2470, 24 h; in short: as §4
# Candida albicans [20] = assay: Antifungal activity against Candida albicans MTCC 854 after 24 hrs by well diffusion method; type: functional; conditions: MTCC 854, 24 h; in short: as §1
# Candida albicans [21] = assay: Fungicidal activity against Candida albicans MTCC 3018 after 24 hrs; type: functional; conditions: MTCC 3018, 24 h; in short: as §2
# [Candida] aaseri [22] = Antifungal activity against Candida aaseri MTCC 1962 after 24 hrs by well diffusion method; type: functional; conditions: Yamadazyma aaseri, MTCC 1962, 24 h; in short: as §1
smiles,measurement,setting,value
CCCCCCCCC[C@H](O)[C@H](N)CO,MIC,Pichia sporocuriosa [1],15.6 µg/mL
same,MFC,Candida albicans [2],15.6 µg/mL
same,MIC,Raoultella planticola [3],15.6 µg/mL
same,MIC,[4],15.6 µg/mL
same,MBC,Staphylococcus aureus [5],7.8 µg/mL
same,MIC,Candida albicans [6],15.6 µg/mL
same,MIC,Candida albicans [7],7.8 µg/mL
same,MBC,Raoultella planticola [8],31.2 µg/mL
same,IC50,Bacillus subtilis,2.6 µg/mL
same,MFC,Candida albicans [9],15.6 µg/mL
same,MIC,Candida albicans [10],15.6 µg/mL
same,MIC,Staphylococcus aureus [11],3.9 µg/mL
same,MFC,Candida albicans [12],31.2 µg/mL
same,MBC,Escherichia coli,15.6 µg/mL
same,MFC,Pichia sporocuriosa [13],31.2 µg/mL
same,IC50,Staphylococcus aureus [14],4.5 µg/mL
same,MIC,[15],7.8 µg/mL
same,MFC,Candida albicans [16],15.6 µg/mL
same,MIC,Candida albicans [17],7.8 µg/mL
same,IC50,[18],34.1 µM
same,MFC,[Candida] aaseri [19],31.2 µg/mL
same,MBC,Micrococcus luteus,7.8 µg/mL
same,MIC,Candida albicans [20],15.6 µg/mL
same,MFC,Candida albicans [21],15.6 µg/mL
same,MIC,[Candida] aaseri [22],15.6 µg/mL
